Source: PubChem
Compounds with a hit are over-represented: about 4.1% of the library has one in this group of screens.
ROMK primary: human ROMK K+ channel modulation, primary screen; P48048; Tet-inducible ROMK, thallium flux fluorescence; actives lie on both sides; B-score at 10 µM; actives 2% (n = 130,000);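 active = signal ratio slope over the read window, or its plate-corrected B-score, at least 3 SD from the plate mean, either direction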;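 note: B-score of the F/F0 ratio slope over 7 to 12 s after thallium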
Autophagy mod: modulators of autophagy; calls only at 10 µM (by protocol); MEF GFP-LC3 puncta imaging; test concentration mostly 10 µM; actives 0.98% (n = 190,000); AID 463193;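 active = percentage of spot-positive cells more than 3 SD above its plate mean, without a fluorescence outlier flag or 80% toxicity; inconclusive = no clear call, values can overlap the other calls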;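 note: spot-positive cell cutoff set from DMSO-treated cells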
KCC2 mod: modulates chloride dependent transport by human KCC2; Q9H2X9; KCC2 cells, thallium flux FluoZin-2 fluorescence; B-score of Tl+ flux slope (higher = more flux/activation; lower = inhibition) at 10 µM; actives 2.2% (n = 190,000); AID 1456;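 active = thallium flux slope and its plate-corrected score both differing from the plate sample mean at a set confidence after two filtering rounds, in either direction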;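 note: slope of fluorescence scaled to starting intensity during 10 to 20 s after thallium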
Redox H2O2 prof: compounds producing H2O2 with reducing agent – biochemical, NIH compound library profiling, artefact control for MLSCN library redox annotation, primary screen. activation, % at 10 µM. DTT-dependent redox cycling H2O2, phenol red/HRP absorbance; 100% = 100 µM peroxide control, 0% = buffer. actives 0.03% (n = 200,000). AID 878;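 active = activation of at least 50% relative to the plate's high and low controls in the primary single-dose screen; inactive = activation below 50%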;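 note: compound incubated with DTT at 0.8 mM final as the reducing agent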
Dynein cargo inh: blocks dynein driven cargo transport along microtubules; AID 1381; actives 0.47% (n = 220,000); z-score, hits read low; 3617.4 mouse cells, GR-EGFP nuclear translocation imaging; test concentration mostly 20 µM; stimulated with dexamethasone, 1 µM; hits give low values;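 active = plate z-score of nuclear minus cytoplasmic receptor signal below a set negative limit, without overly bright fluorescence or cell loss, cut at about -3.5 in these data, passing the limit was not always enough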;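 note: z-score of nuclear minus cytoplasmic ring GR-EGFP intensity difference per well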
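Medium: Induction medium lacking tetracycline, stripped serum | Probe or stimulus: 1.0 µM final dexamethasone stimulus | Schedule: 48 h induction, then 1 h compound, then 30 min agonist, 37 °C | Signal: Automated 10x imaging of fixed Hoechst-stained cells | Evaluation: Per-cell GR-EGFP intensity, nucleus versus surrounding cytoplasmic ring, well-averaged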
KCC2 secondary: confirmation of human KCC2 transport modulators; shares compounds with KCC2 mod; HEK293-KCC2, thallium flux, FluoZin2 fluorescence; hits give high values; normalised thallium flux (F/F0 slope) at 10 µM; actives 15% (n = 3,700); AID 1713;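 active = thallium flux slope above the same plate's solvent-only control mean plus 3 SD; inconclusive = the two replicate wells disagree; inactive = no significant difference from solvent-only control wells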
KCC2 bumet counter: bumetanide-insensitive thallium flux in KCC2 cells with ouabain, counter-screen; shares compounds with KCC2 mod; HEK293-KCC2 + bumetanide/ouabain, thallium flux FluoZin2; hits give high values; normalized thallium flux at 10 µM; actives 49% (n = 3,700);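 active = thallium entry rate above the same plate's blocked-transporter control wells by more than 3 SD; inconclusive = the two repeat wells disagree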;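 note: raw slope of fluorescence over initial fluorescence between 10 and 20 s after thallium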
KCC2 secondary2: KCC2 (human) modulation, second secondary assay | shares compounds with KCC2 mod | HEK293-KCC2, thallium flux FluoZin2 fluorescence; actives lie on both sides; F/F0 rise rate, 10–20 s post-thallium | normalized thallium flux at 10 µM | actives 23% (n = 3,700);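 active = thallium flux slope more than 3 SD above or below the plate's solvent-only control mean, mostly below; inconclusive = the two repeat wells disagreed; inactive = no significant shift from solvent-only controls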;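 note: raw slope with 0.1% DMSO as baseline and bumetanide as block control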
HEK293 Tl flux: counter-screen for KCC2 modulators: effect in parental HEK293 cells; thallium flux rate (normalised fluorescence) at 10 µM; actives 46% (n = 3,700); thallium flux FluoZin2, ouabain; baseline-ratio fluorescence slope, 10–20 s after thallium; shares compounds with KCC2 mod;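 active = thallium flux rate significantly above the same plate's solvent-only control wells, beyond their mean plus 3 SD; inconclusive = the two replicate wells gave conflicting results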
KCC2 retest ouab: modulates human KCC2 on retest with ouabain | AID 1717 | shares compounds with KCC2 mod | HEK293-KCC2, thallium flux FluoZin2 fluorescence; bidirectional: low = inhibitor, high = activator | actives 48% (n = 3,700) | raw Tl+ flux slope (below DMSO = inhibition, above = activation) at 10 µM;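 active = thallium flux slope beyond 3 SD from same-plate DMSO control mean in most replicates, usually higher, sometimes lower; inconclusive = repeat tests gave conflicting results; inactive = no significant difference from controls in most replicates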;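 note: slope of initial-normalized fluorescence between seconds 10 and 20 after thallium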
HEK counter2: parental HEK flux effect, counter-screen 2; shares compounds with KCC2 mod; HEK293 parental, thallium flux FluoZin-2 fluorescence slope; thallium flux slope at 10 µM; actives 33% (n = 3,700);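 active = thallium flux slope above the same plate's solvent-control mean plus 3 SD in both duplicate wells; inconclusive = duplicate wells that disagreed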;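 note: run without ouabain in cells lacking the KCC2 cotransporter; slope of fluorescence scaled to its starting value between 10 and 20 s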
The depositor's hits bear a star.

Cc1cc(C)c(S(=O)(=O)Nc2ccc(O)cc2)cc1C was read as Autophagy mod inactive, KCC2 mod -0.159, Redox H2O2 prof -3.2 and Dynein cargo inh 2.88.
`COc1cc(/C=C/c2ccc3c(Br)cc(Br)c(O)c3n2)ccc1O` gave KCC2 mod 7.52*, Dynein cargo inh -0.747, KCC2 secondary 0.0107, KCC2 bumet counter 0.0126*, KCC2 secondary2 0.0347, HEK293 Tl flux 0.00906*, KCC2 retest ouab 0.0232 and HEK counter2 0.0102.
`C=CCN(CC=C)S(=O)(=O)c1ccc(NC(=S)NC(=O)c2ccc(-c3ccccc3)cc2)cc1` gave Autophagy mod inactive, KCC2 mod 0.285, Redox H2O2 prof 0.3 and Dynein cargo inh -0.654.
`Cc1ccc(-c2nc(=S)c3c(n2Cc2ccco2)CC(C)(C)OC3)cc1` gave ROMK primary -0.00169, Autophagy mod inactive, Redox H2O2 prof -0.1, Dynein cargo inh 0.0723, KCC2 secondary 0.0174*, KCC2 bumet counter 0.025*, KCC2 secondary2 0.033, HEK293 Tl flux 0.0114*, KCC2 retest ouab 0.0282 and HEK counter2 0.0119*.
For O=c1cc(-c2ccccc2)nc2nc(SCc3ccccc3)[nH]n12 the results were ROMK primary 0.674, Autophagy mod inactive, Redox H2O2 prof -3.6, Dynein cargo inh 0.647, KCC2 secondary 0.00897, KCC2 bumet counter 0.00675, KCC2 secondary2 0.0292, HEK293 Tl flux 0.0073, KCC2 retest ouab 0.0148* and HEK counter2 0.0099.
Screening COc1ccccc1/C=C/C=N/n1c(-c2ccc(Cl)cc2)n[nH]c1=S returned KCC2 mod 13.1*, Dynein cargo inh 0.965, KCC2 secondary 0.00917, KCC2 bumet counter 0.0226*, KCC2 secondary2 0.0297, HEK293 Tl flux 0.0106*, KCC2 retest ouab 0.0308* and HEK counter2 inconclusive.
For CCOC(=O)c1c(C)c(C(=O)Nc2ccccc2)c(C)n1CC the results were ROMK primary 0.378, Autophagy mod inactive, KCC2 mod -1.97, Redox H2O2 prof 1.4 and Dynein cargo inh -0.759.
Cc1cccc(N=Nc2c(C)[nH]n(C(N)=S)c2=O)c1C was read as ROMK primary -0.116, Autophagy mod inactive, KCC2 mod 5.78*, Redox H2O2 prof -0.2, Dynein cargo inh 2.18, KCC2 secondary 0.00647, KCC2 bumet counter 0.00925*, KCC2 secondary2 0.0296, HEK293 Tl flux 0.00983*, KCC2 retest ouab 0.0204 and HEK counter2 inconclusive.
CC(C)NC(=O)C1CCN(C(=O)C(C(=O)c2ccccc2)n2cc(Cl)ccc2=O)CC1 (stereo unspecified) was read as Autophagy mod inactive, KCC2 mod -4.29*, Redox H2O2 prof 17.1, Dynein cargo inh -0.421, KCC2 secondary 0.00981, KCC2 bumet counter inconclusive, KCC2 secondary2 0.0364, HEK293 Tl flux 0.00963*, KCC2 retest ouab 0.0237 and HEK counter2 inconclusive.
Screening CS(=O)(=O)c1ccccc1C(=O)Nc1nc2ccccc2[nH]1 returned KCC2 mod -0.00721 and Dynein cargo inh 0.481.
